Where a SMILES comes first, the peptide text is derived from it. [ ]: non-standard residue; d: D form. Pra = C#CC[CH](N)C(=O)O
Columns and labels:
Klebsiella aerogenes = assay: Minimum inhibitory concentration against Enterobacter aerogenes; format: functional
Procedure, shortened: (§1)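 Agar dilution on defined peptide susceptibility medium with peptide in serial twofold dilutions. Strains subcultured on blood or chocolate agar. Inoculum from overnight culture in liquid peptide medium, diluted to approx 1×10^7 cfu/mL, applied by Steers replicator. Plates incubated overnight at 37 °C. MIC taken as lowest concentration permitting fewer than ten colonies at 16–18 h.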

Klebsiella pneumoniae = assay: Minimum inhibitory concentration against Klebsiella pneumoniae; format: functional; procedure, shortened: as §1
Staphylococcus aureus = assay: Minimum inhibitory concentration against Staphylococcus aureus; format: functional; procedure, shortened: as §1
Salmonella typhimurium [1] = assay: Minimum inhibitory concentration against Salmonella Typhimurium; format: functional, Salmonella enterica subsp. enterica serovar Typhimurium; settings: Salmonella enterica; procedure, shortened: as §1
Haemophilus influenzae = assay: Minimum inhibitory concentration against Hemophilus influenzae; format: functional
Procedure, shortened: (§2)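 Agar dilution on defined peptide susceptibility medium with hemin (25 μg/mL), NAD (25 μg/mL) and Isovitalex (1%) added, peptide in serial twofold dilutions. Colonies from overnight chocolate or blood agar resuspended in liquid peptide medium to 10⁸ cfu/mL, applied by Steers replicator. Incubation overnight at 37 °C under 7% CO₂. MIC: lowest concentration giving fewer than ten colonies at 16–18 h.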

Pseudomonas aeruginosa = assay: Minimum inhibitory concentration against Pseudomonas aeruginosa; format: functional; procedure, shortened: as §1
Serratia marcescens = assay: Minimum inhibitory concentration against Serratia marcescens; format: functional; procedure, shortened: as §1
Proteus mirabilis = assay: Minimum inhibitory concentration against Proteus mirabilis; format: functional; procedure, shortened: as §1
Escherichia coli = assay: Minimum inhibitory concentration against Escherichia coli; format: functional; procedure, shortened: as §1
Enterobacter cloacae = assay: Minimum inhibitory concentration against Enterobacter cloacae; format: functional; procedure, shortened: as §1
Morganella morganii = assay: Minimum inhibitory concentration against Morganella morganii; format: functional; procedure, shortened: as §1
Streptococcus agalactiae = assay: Minimum inhibitory concentration against Streptococcus agalactiae; format: functional; procedure, shortened: as §2
[2] = tested on: Staphylococcus epidermidis; assay: Minimum inhibitory concentration against Staphylococcus epidermidis; format: functional; procedure, shortened: as §1
Streptococcus pyogenes = assay: Minimum inhibitory concentration against Streptococcus pyogenes; format: functional; procedure, shortened: as §2
Shigella flexneri = assay: Minimum inhibitory concentration against Shigella flexneri; format: functional; procedure, shortened: as §1
Enterococcus faecalis = assay: Minimum inhibitory concentration against Streptococcus faecalis; format: functional; procedure, shortened: as §1
Salmonella typhimurium [3] = assay: Minimum inhibitory concentration against Salmonella Typhimurium

Row | Compound | MIC (Klebsiella aerogenes) [mg/L] | MIC (Klebsiella pneumoniae) [mg/L] | MIC (Staphylococcus aureus) [mg/L] | MIC (Salmonella typhimurium [1]) [mg/L] | MIC (Haemophilus influenzae) [mg/L] | MIC (Pseudomonas aeruginosa) [mg/L] | MIC (Serratia marcescens) [mg/L] | MIC (Proteus mirabilis) [mg/L] | MIC (Escherichia coli) [mg/L] | MIC (Enterobacter cloacae) [mg/L] | MIC (Morganella morganii) [mg/L] | MIC (Streptococcus agalactiae) [mg/L] | MIC [2] [mg/L] | MIC (Streptococcus pyogenes) [mg/L] | MIC (Shigella flexneri) [mg/L] | MIC (Enterococcus faecalis) [mg/L] | MIC (Salmonella typhimurium [3]) [mg/L]
1 | C#CC[C@H](NC(=O)[C@H](C)N)C(=O)O.O=C(O)C(F)(F)F | > 100 | > 100 | > 100 | > 100 | > 100 | > 100 | > 100 | > 100 | > 100 | > 100 | > 100 | 100 | 1.56 | > 100 | > 100 | 100 | 
2 | C#CC[C@@H](N)C(=O)N[C@@H](C)C(=O)O.O=C(O)C(F)(F)F | > 100 | > 100 | > 100 | > 100 | > 100 | > 100 | > 100 | > 100 | > 100 | > 100 | > 100 | > 100 | > 100 | > 100 | > 100 | > 100 | 
3 | C[C@H](N)C(=O)N[C@@H](C)C(=O)O.O=C(O)C(F)(F)F | > 100 | > 100 | > 100 |  | > 100 | > 100 | > 100 | > 100 | > 100 | > 100 | > 100 | > 100 | > 100 | > 100 | > 100 | > 100 | > 100
4 | C#CC[C@H](NC(=O)[C@@H](N)CC#C)C(=O)O.O=C(O)C(F)(F)F (H-[Pra]-[Pra]-OH) | > 100 | > 100 | 3.12 | > 100 | > 100 | > 100 | > 100 | > 100 | 25 | 50 | > 100 | 3.12 | 0.78 | > 100 | 12.5 | > 100 | 
5 | C#CCC(N)C(=O)NC(CC#C)C(=O)O.O=C(O)C(F)(F)F (stereo not given) (H-[Pra]-[Pra]-OH; configuration not given here) | > 100 | > 100 | 12.5 | > 100 | > 100 | > 100 | > 100 | > 100 | > 100 | > 100 | > 100 | 6.25 | 3.12 | > 100 | > 100 | > 100 | 
